dFosB act – enhances mouse delta FosB homodimer DNA binding; purified delta FosB, TAMRA-CDK5 oligo fluorescence polarization; percent of positive-control signal above neutral wells; activation, % at 25 µM; actives 0.99% (n = 340,000); AID 493131;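 active = mean activation above about 17%, with every replicate also reaching it, limit read from the data, passing the limit was not always enough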
Target sequence (P13346 whole entry, looked up): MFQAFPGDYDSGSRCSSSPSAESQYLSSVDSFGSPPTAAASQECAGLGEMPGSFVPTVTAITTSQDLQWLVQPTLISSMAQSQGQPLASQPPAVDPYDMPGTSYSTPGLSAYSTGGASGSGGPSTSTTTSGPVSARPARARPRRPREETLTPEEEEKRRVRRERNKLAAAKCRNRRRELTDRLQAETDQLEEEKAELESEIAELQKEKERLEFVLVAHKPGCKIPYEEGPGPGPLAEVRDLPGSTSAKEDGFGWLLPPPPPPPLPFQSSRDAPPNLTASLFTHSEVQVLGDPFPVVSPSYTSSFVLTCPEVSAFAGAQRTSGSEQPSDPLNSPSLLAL
Cneo AK release – causes C. neoformans cell lysis | adenylate kinase release luminescence, 4 h; normalised: neutral wells 0, clomiphene wells 100 | lysis activity, % at 15 µM | actives 0.2% (n = 360,000);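 active = mean lysis activity across replicates of at least 80%, whatever share of replicates individually reach that level; inactive = mean lysis activity below 80%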
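Material: C. neoformans cells; Schedule: 4 h static compound exposure, 37 °C, read 1 h post-reagent; Measured by: adenylate kinase release luminescence; Read-out: signal increase indicating cell lysis; Controls: Clomiphene as positive lysis control.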
CDK5 inh – inhibitors of human CDK5/p35 kinase; Q00535+Q15078; Recombinant CDK5/p35, ADP-Glo luminescence, 60 min; inhibition, % at 10 µM; actives 0.01% (n = 330,000); AID 488839;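 active = highest replicate inhibition of at least 50% and at least 75% of replicates reaching 50%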;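 note: plate controls were DMSO neutral control for no effect and GW8510 at 10 µM for full effect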
GSIS activator – GLuc luminescence reporter in INS-1E cells, primary screen for activators of glucose-dependent secretion of insulin; INS-1E GLuc reporter insulin secretion, 2-3 h; activation, % at 16.6 µM; actives 0.61% (n = 370,000);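 active = lowest replicate activation of at least 40%, so every replicate reaches that level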;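 note: 0% = median of neutral control wells and 100% = median of IBMX positive control wells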
PAX8 reporter – lowers PAX8-driven luciferase in RMG-I cells | RMG-I TPO-luciferase reporter, SteadyGlo, 24 h | inhibition, % at 12.6 µM | actives 1.2% (n = 360,000) | AID 652154;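 active = mean replicate inhibition at least 60% with every replicate also reaching 60%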;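 note: luciferase light reporting Pax8 driven TPO promoter activity; plate controls were median of neutral control wells for no effect and mitoxantrone controls for full effect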
Env fusion inh – HIV envelope-mediated fusion inhibition; HeLa-JRFL Env/CEM21 cell fusion, luciferase; inhibition, % at 12.3 µM; actives 1.1% (n = 360,000);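 active = mean replicate inhibition score of at least 50 and every replicate individually at or above 50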;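 note: 0% = plate neutral controls and 100% = maraviroc near 300 nM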
* marks the source's active call; other numbers are inactive results; ? = inconclusive; · = no result given; ! = not confirmed by another sample; [ ] = remark or other dose. In the library only some 2.9% were active in any assay of this set; here they are far more common.

SMILES	dFosB act	Cneo AK release	CDK5 inh	GSIS activator	PAX8 reporter	Env fusion inh
C[C@@H]1CCCCO[C@H](CN(C)S(=O)(=O)c2cccs2)[C@@H](C)CN([C@@H](C)CO)C(=O)c2cc(NC(=O)CCC(F)(F)F)ccc2O1	·	94*	·	-16	1	-32[16.7 µM]
COC(=O)[C@H]1[C@H](CO)[C@H]2Cn3c(ccc(C4=CCCCC4)c3=O)[C@H]2N1C(=O)C1CCCC1	·	-1	·	-5	·	·
NC(=O)c1sc2nc3c(c(-c4ccco4)c2c1N)CCCC3	-16	-1	6	-9	6	57*
C[C@@H]1CN([C@H](C)CO)C(=O)c2cc(NC(=O)Nc3ccc(F)cc3)ccc2O[C@@H](C)CCCCO[C@@H]1CN(C)Cc1ccc(C(F)(F)F)cc1	·	38	·	2	93*	57*[16.7 µM]
CC1CCCN(S(=O)(=O)c2ccc3[nH]c(=O)cc(C(=O)NCCCN4CCCCCC4)c3c2)C1 (stereo not given)	·	-2	·	·	-4	-4
C[C@H](CO)N1C[C@H](C)[C@@H](CN(C)S(=O)(=O)c2ccc(F)cc2)Oc2ccc(NC(=O)Nc3ccc(C(F)(F)F)cc3)cc2C1=O	-4	1	0	-36	75*!	0
O=C(NCc1ccccc1)c1ccc(C(=O)NCc2ccccc2)cc1	-3	·	-1	11	·	82*
O=C(NC12CC3CC(CC(C3)C1)C2)N(Cc1ccccc1)Cc1ccncc1	-2	-2	2	-30	-21	62*
C[C@@H]1CN([C@@H](C)CO)C(=O)c2cc(NC(=O)c3ccccc3)ccc2O[C@@H](C)CCCCO[C@@H]1CN(C)C(=O)c1ccncc1	·	8	·	27	3	-4[16.7 µM]
O=C(/C=C/c1ccc2c(c1)OCO2)Nc1nc2ccccc2s1	19*	·	0	21	0	-7
COc1ccc(C#Cc2ccc([C@H]3[C@@H](CO)N4CCCCN(C(=O)Nc5ccc(F)cc5)C[C@H]34)cc2)cc1	·	53	·	2	-1	·
C/C=C/c1cnc2c(c1)C(=O)N([C@@H](C)CO)C[C@@H](C)[C@H](CN(C)C(=O)Nc1ccc(F)cc1)O2	·	-3	·	6	-17	21[16.7 µM]
Cc1ccc(C(CC(=O)O)NC(=O)c2ccc(S(=O)(=O)N3CC(C)OC(C)C3)cc2)cc1 (stereo not given)	-3	-3	-3	58*	-9	·
COc1ccc(Cc2nnc(NC(=O)Nc3ccccc3F)s2)cc1	3	-3	1	2	28	-20
C[C@@H]1CCCCO[C@H](CN(C)Cc2ccc(Cl)c(Cl)c2)[C@@H](C)CN([C@H](C)CO)C(=O)c2cc(NC(=O)CCCCCC(=O)Nc3ccccc3N)ccc2O1	·	·	·	-11	73*	·
O=C(Nc1ccc(F)cc1)c1ccc(NC(=O)C2CCCO2)cc1 (stereo not given)	-2	0	-1	·	·	·
COc1ccc(-c2cc(C(F)(F)F)nc(SCC(=O)NCc3cccs3)n2)cc1	15	2	-3	17	·	56*
COc1cccc(-c2ccc3n(c2=O)C[C@H]2[C@H](CO)[C@@H](C(=O)NC4CCC4)[C@@H]3N2C)c1	·	-3	·	17	·	·
COc1ccc(CN(C)C[C@@H]2Oc3ccc(NC(=O)Nc4ccc(OC)cc4)cc3C(=O)N([C@H](C)CO)C[C@@H]2C)cc1	·	-11	·	-5	-7	63*[16.7 µM]
Cc1csc2ncnc(N3CCN(S(=O)(=O)c4cccc(C(F)(F)F)c4)CC3)c12	-23	-6	-1	-28	21	57*
COc1cccc(-c2ccc3c(c2)[C@H]2[C@H](CCN2S(=O)(=O)c2ccccc2F)[C@H](CO)N3C)c1	·	-25	·	-35	28	·
Cc1ccc(S(=O)(=O)N(C)c2ccc(C(=O)N(C)Cc3nc4ccccc4c(=O)[nH]3)cc2)cc1	-3	2	-8	-16	11	58*
COc1ccc(NC(=O)Nc2ccc3c(c2)C(=O)N([C@H](C)CO)C[C@@H](C)[C@@H](CN(C)S(=O)(=O)c2ccc(Cl)cc2)OCCCC[C@H](C)O3)cc1	·	96*	·	34	-8	-22[16.7 µM]
CNc1ccccc1C(C)(C)c1cc(-c2ccc(F)cc2)no1	-1	·	0	-19	32	66*
Oc1ccc(C[C@H]2CNC(=S)N2CC2CCCN2C[C@H](Cc2ccc(O)cc2)N2C[C@H](Cc3ccccc3)N(CC3CCCCC3)C2=S)cc1 (stereo not given in full)	49*	0	3	-4	87*	49
SMILES	dFosB act	Cneo AK release	CDK5 inh	GSIS activator	PAX8 reporter	Env fusion inh
C[C@H]1CN([C@@H](C)CO)C(=O)c2cc(NS(=O)(=O)c3ccc(Cl)cc3)ccc2O[C@H]1CN(C)S(=O)(=O)c1cccs1	·	-1	·	-7	30	9[16.7 µM]
CCOC(=O)NC(=O)COC(=O)CNC(=O)c1ccc(OCC)c(OCC)c1	-10	·	1	46*	13	19
COCCCNC(=O)C(=O)NC1CCCCCC1	-7	1	0	4	-34	-22
O=S(=O)(N[C@H]1CC[C@H](CCn2cc(-c3ccccc3F)nn2)O[C@@H]1CO)c1ccc(F)cc1	·	·	·	-5	13	·
C[C@H](CO)N1C[C@H](C)[C@H](CN(C)S(=O)(=O)c2ccc([N+](=O)[O-])cc2)OCc2ccccc2-c2c(n(C)c3ccccc23)C1=O	·	·	·	4	·	·
CC(C)NC(=O)N(C)C[C@@H]1Oc2ccccc2CC(=O)N(C)C[C@@H]1C	·	·	·	8	·	·
CN(C)CCOc1ccc(-c2c(-c3ccsc3)sc3ccccc23)cc1	?	18	1	66*	-10	34
O=C(CN1CCOCC1)NCC[C@H]1CC[C@@H](NC(=O)Nc2ccc(F)cc2)[C@H](CO)O1	·	1	·	11	-13	21[16.7 µM]
COc1ccccc1NCC(O)Cn1c2ccccc2c2ccccc21 (stereo not given)	-11	-4	1	·	17	1
COCC#Cc1ccc2c(c1)O[C@H](CN(C)S(=O)(=O)c1ccc(OC)cc1)[C@H](C)CN([C@H](C)CO)S2(=O)=O	·	87*	·	-19	11	·
CCCCOP(=O)(c1ccc(N(C)C)cc1)C(O)c1c(Cl)cccc1Cl (stereo not given)	-5	-6	0	-8	-8	59*
Cc1noc(C)c1S(=O)(=O)Nc1ccc2c(c1)C(=O)N([C@H](C)CO)C[C@H](C)[C@H](CN(C)Cc1ccc(C(=O)O)cc1)OCCCC[C@H](C)O2	·	-1	·	2	-2	-5[16.7 µM]
COc1ccc(S(=O)(=O)Nc2ccc3c(c2)C(=O)N([C@H](C)CO)C[C@@H](C)[C@@H](CN(C)C(=O)NC(C)C)OCCCC[C@@H](C)O3)cc1	·	-3	·	-13	-6	11[16.7 µM]
Cc1ccc(C(=O)NC(NCc2ccccc2)C(Cl)(Cl)Cl)cc1 (stereo not given)	1	0	-1	-1	145*	·
CCOc1ccc2ccc(OCC)c(/C=N/n3cnnc3)c2c1	-17	-2	0	40*	-29	-17
C[C@@H]1CN([C@H](C)CO)C(=O)c2cccc(NC(=O)C3CCOCC3)c2O[C@H]1CN(C)C(=O)NC1CCCCC1	·	22	·	16	-7	4[16.7 µM]
C[C@H]1CN([C@@H](C)CO)C(=O)Cc2cc(NC(=O)CCCCCC(=O)Nc3ccccc3N)ccc2O[C@H]1CN(C)S(=O)(=O)c1cn(C)cn1	·	-4	·	21	·	-2[16.7 µM]
Cc1ccc(-c2ccc3c(c2)O[C@H](CN(C)Cc2cccc(C(=O)O)c2)[C@H](C)CN([C@@H](C)CO)S3(=O)=O)cc1	·	0	·	9	·	-18[16.7 µM]
CCN1[C@@H]2c3ccc(-c4ccc(OC)cc4)c(=O)n3C[C@@H]2[C@@H](CO)[C@@H]1C(=O)N(C)C	·	·	·	-1	-3	·
